Sampled rows, rich in hits. Any-hit rate of the full collection: about 3.6%.
STAT3 act – STAT3 signaling activation. U3A cells, IL-6 STAT3-luciferase reporter, luminescence; 100% = signal with IL-6 EC80 alone. activation (% of control), % at 5.6 µM. 0.91% of 190,000 active. AID 871;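 active means activation above the screen-wide mean of compound activation plus 3 SD, cut at about 130% in these data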
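Material: human U3A cells carrying STAT3-luciferase construct. Measured by: reporter luminescence signal. Timing: compound 1 h, then IL-6 6 h at 37 °C.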
PERK inh – inhibitors of human PERK kinase; 0.17% of 220,000 active; inhibition, % at 5.6 µM; CHO PERK-DD fusion, SEAP luminescence translation reporter; AID 1416;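 active means inhibition above the mean inhibition of all tested compounds plus 3 SD, set separately per screening campaign, cut at about 2.9% in these data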;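 further: PERK kinase domain activated by AP20187 dimerizer at 100 nM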
AHR activator – human AHR activation | 2.5% of 320,000 active | activation, % at 5 µM | AHR-responsive luciferase reporter cells, luminescence; in the data active means activation above about 47%
Target sequence (P35869 whole entry, looked up): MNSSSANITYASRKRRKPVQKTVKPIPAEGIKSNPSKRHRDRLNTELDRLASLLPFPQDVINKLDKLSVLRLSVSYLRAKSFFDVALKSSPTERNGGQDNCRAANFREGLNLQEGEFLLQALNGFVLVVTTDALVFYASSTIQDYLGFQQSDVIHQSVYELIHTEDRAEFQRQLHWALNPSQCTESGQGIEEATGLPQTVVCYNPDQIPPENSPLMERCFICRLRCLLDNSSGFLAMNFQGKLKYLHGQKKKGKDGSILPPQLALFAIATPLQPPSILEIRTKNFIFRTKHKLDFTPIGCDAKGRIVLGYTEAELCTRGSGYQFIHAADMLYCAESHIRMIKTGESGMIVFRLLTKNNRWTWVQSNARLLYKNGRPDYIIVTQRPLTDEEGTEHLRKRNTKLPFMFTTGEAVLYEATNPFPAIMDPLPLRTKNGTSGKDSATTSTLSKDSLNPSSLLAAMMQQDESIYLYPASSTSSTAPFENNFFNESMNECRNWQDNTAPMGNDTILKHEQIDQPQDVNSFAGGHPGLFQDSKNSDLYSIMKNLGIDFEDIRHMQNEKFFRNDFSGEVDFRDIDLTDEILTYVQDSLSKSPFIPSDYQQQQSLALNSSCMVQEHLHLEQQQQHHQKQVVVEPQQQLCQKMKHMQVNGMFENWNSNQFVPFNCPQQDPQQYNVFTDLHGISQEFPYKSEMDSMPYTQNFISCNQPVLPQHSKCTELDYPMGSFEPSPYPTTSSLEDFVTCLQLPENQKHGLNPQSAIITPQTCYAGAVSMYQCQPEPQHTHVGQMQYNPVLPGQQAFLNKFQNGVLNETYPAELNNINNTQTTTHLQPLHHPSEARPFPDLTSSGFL
HSF1 inhib – HSF1 inhibition; activity change, negative = inhibition, % at 7.5 µM (by protocol); NIH3T3-HGL HSE-luciferase, MG132-induced, luminescence 8 h; hits give low values; 0.77% of 300,000 active;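 active means more than half of replicate wells show activity change below -50%, luminescence cut by over half; inconclusive means some wells, but at most half, below -50%; inactive means no replicate well below -50%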;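 further: luciferase reports HSF-1 transcriptional activity via heat shock element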
PolyA inhibitor – blocks polyadenylation in yeast reporter cells | S. cerevisiae SKY197-pL101 polyadenylation reporter, beta-gal luminescence; efflux-impaired pdr1/pdr3 knockout yeast; score 100 = 6 SD above DMSO | activity score, % at 12 µM | 0.02% of 300,000 active | AID 1875;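 active means lowest replicate activity score at least 50, where 100 means six control SD above control mean; inconclusive means lowest score under 50 but half or more replicates reach 50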;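 further: yeast exposed to compound for 9 h at 30 °C; higher score means more reporter readthrough which indicates perturbed polyadenylation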
Hsp70 act – switches on Hsp70 transcription | HeLa Hsp70 promoter luciferase reporter, luminescence; scaled: vehicle 0, proteasome-inhibitor control 100% | activation, % at 10 µM | AID 1203 | 0.04% of 200,000 active;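 active means activation above the mean across all tested compounds plus 3 SD, cutoff set per campaign, cut at about 5.5% in these data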
AHR act cf – confirmation of human aryl hydrocarbon receptor activators | shares compounds with AHR activator | human cells, AHR-responsive luciferase reporter, luminescence | activation, % at 9 µM | 87% of 2,300 active | AID 2845; in the data active means activation above about 49%;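 further: HepG2 hepatoma cells carrying a DRE-driven firefly luciferase reporter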
PXR act counter – activates human PXR in AHR activator counter-screen. shares compounds with AHR activator. cell-based PXR reporter, luciferase luminescence. activation, % at 11.6 µM. 88% of 2,300 active; in the data active means activation above about 11%;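 further: human hepatoma DPX-2 cells expressing full-length human PXR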
Large screens that a line does not name were inactive (follow-up assays come after a bar, where shown).

Cc1[nH][nH]c(=O)c1C	none (no result: STAT3 act, PERK inh, HSF1 inhib, PolyA inhibitor, Hsp70 act)
Cc1cc(=O)[nH]c(S/C=C/c2ccccc2)n1	AHR activator 118 | AHR act cf 102 | PXR act counter 26
COc1cccc(/C=N/n2c(=O)[nH]c3ccccc32)c1OC	AHR activator 118 | AHR act cf 94 | PXR act counter 18
COc1ccc(NC(=O)Nc2cccnc2)c(OC)c1	AHR activator 91.0 | AHR act cf 114.7 | PXR act counter 11.5
Cn1cc(SCC(=O)NC2CCCCC2)c2ccccc21	AHR activator 88 (no result: STAT3 act, PERK inh, Hsp70 act) | AHR act cf inactive | PXR act counter 108
Cc1csc(NC(=O)c2ccc3c(=O)n4c(nc3c2)CCCCC4)n1	none
CCOC(=O)N1CCN(S(=O)(=O)N2CCCC(C(=O)NCCc3ccc(C)cc3)C2)CC1 (stereo unspecified)	none (no result: STAT3 act, PERK inh, Hsp70 act)
O=C(Nc1cccc(Cl)c1)c1ccc(NCC2CCCO2)c([N+](=O)[O-])c1 (stereo unspecified)	AHR activator 91.5 | AHR act cf inactive | PXR act counter 30.5
CC1CC(C)CN(C(=S)Nc2ccc(SC(F)F)cc2)C1 (stereo unspecified)	none
O=C(CNc1ccc2ccccc2c1)N/N=C/c1ccc([N+](=O)[O-])o1	AHR activator 126 | AHR act cf 63 | PXR act counter 11
O=C(Nc1ccc(Br)cc1)c1cccc(-n2cnnn2)c1	AHR activator 90.6 (no result: STAT3 act, PERK inh, Hsp70 act) | AHR act cf 103.3 | PXR act counter 29.1
O=C(Nc1ccn(Cc2ccccc2)n1)c1ccc2c(c1)OCO2	AHR activator 111.8 | AHR act cf 77.0 | PXR act counter 42.5
CCc1ccc(/C(C)=N/NC(=O)c2c[nH]c3ccccc23)s1	AHR activator 141 (no result: STAT3 act, PERK inh, Hsp70 act) | AHR act cf 115 | PXR act counter 59
COc1ccc(/C=C2\Cc3ccccc3C2=O)cc1OC	none (no result: STAT3 act, AHR activator, Hsp70 act)
CCOc1ccc(/C=C/C(=O)c2c(O)cc(C)oc2=O)cc1	AHR activator 83 (no result: STAT3 act, PERK inh, Hsp70 act) | AHR act cf inactive | PXR act counter 16
COc1ccc(-n2ccnc2SCC(=O)NCc2ccco2)c(OC)c1	none
COc1ccc(C2NC(=O)CCC2[N+](=O)[O-])c(OC)c1OC (stereo unspecified)	none (no result: STAT3 act, PERK inh, Hsp70 act)
CCN1CCN(c2ccc(NC(=O)COc3ccc(Cl)cc3C)cc2)CC1	none (no result: STAT3 act, PERK inh, HSF1 inhib, PolyA inhibitor, Hsp70 act)
O=C(Nc1ccc2c(c1)OCO2)c1ccc2c(c1)OCO2	AHR activator 91.0 | AHR act cf inactive | PXR act counter 17.7
Cn1c(-c2ccsc2)c(-c2cccs2)c2cc(-c3cccc4[nH]ccc34)ccc21	AHR activator 112 (no result: STAT3 act, PERK inh, HSF1 inhib, PolyA inhibitor, Hsp70 act) | AHR act cf 101 | PXR act counter 79
C=CCN1C(=O)c2ccc(C(=O)NCC(=O)Nc3c(C)cc(C)cc3C)cc2C1=O	none (no result: STAT3 act, PERK inh, HSF1 inhib, PolyA inhibitor, Hsp70 act)
c1ccc(-c2noc(-c3ccc4c(c3)OCO4)n2)cc1	AHR activator 87 | AHR act cf inactive | PXR act counter inactive
Cc1cc(C)cc(Nc2nc3c([nH]2)c(=O)n(C)c(=O)n3C)c1	AHR activator 95 | AHR act cf inactive | PXR act counter 27
O=C1CN(C(=O)c2ccc(F)cc2)c2ccccc2N1	none (no result: STAT3 act, PERK inh, Hsp70 act)
COc1cccc(-c2nc(-c3ccc(Br)o3)no2)c1	AHR activator 86 (no result: STAT3 act, Hsp70 act) | AHR act cf 136 | PXR act counter 28
Nc1c(Cl)cc(-c2csc(NC(CO)c3nc4ccccc4n3CCOCCO)n2)cc1Cl (stereo unspecified)	AHR activator 80 (no result: STAT3 act, PERK inh, Hsp70 act) | AHR act cf 90 | PXR act counter 104
C/C(=N\NC(=O)c1c[nH]c2ccccc12)c1ccco1	AHR activator 92 | AHR act cf 159 | PXR act counter 24
CCCCCCCCC1CC(C(=O)Nc2ccccc2)C(=O)O1 (stereo unspecified)	none (no result: STAT3 act, PERK inh, Hsp70 act)
C/C(=N/NC(=O)CNC(=O)c1ccccn1)c1ccccc1	none
C#Cc1ccc2c(c1)COc1c3ccccc3nn1-2	AHR activator 88, PolyA inhibitor inconclusive (no result: STAT3 act, PERK inh, Hsp70 act) | AHR act cf 62 | PXR act counter 25
CCC(C)C(=O)Nc1nc(C)c(-c2csc(Nc3cc(OC)ccc3OC)n2)s1 (stereo unspecified)	AHR activator 83 | AHR act cf 61 | PXR act counter 53
C=CCn1c(O)c(N=Nc2ccccc2O)c2ccccc21	AHR activator 82 (no result: STAT3 act, PERK inh, HSF1 inhib, PolyA inhibitor, Hsp70 act) | AHR act cf 87 | PXR act counter 33
CCN1CCN(C(=O)c2ccc3c(c2)N(Cc2ccccc2F)C(=O)c2ccccc2S3(=O)=O)CC1	none (no result: STAT3 act, PERK inh, Hsp70 act)
COC(=O)c1c(C)[nH]c(C(=O)CC#N)c1C	none
Oc1ccc2ccccc2c1/C=N/Nc1nnc(-c2ncc[nH]2)c2ccccc12	none
NC(=Nc1ccccc1)NC(=O)c1nc(Cl)c(N)nc1N	AHR activator 86 (no result: STAT3 act, PERK inh, Hsp70 act) | AHR act cf inactive | PXR act counter 35
O=C(CSCc1cccc(Br)c1)N=Nc1c(O)[nH]c2ccccc12	none
O=C(NCCCNC(=O)c1ccco1)c1ccc(F)cc1	none (no result: STAT3 act, PERK inh, Hsp70 act)
CSc1ncc(C(=O)Nc2ccc(Cl)cc2)c(C)n1	AHR activator 94 (no result: STAT3 act, PERK inh, Hsp70 act) | AHR act cf 100
O=C(CN1C2=NCCN2c2ccccc21)c1ccc(Br)cc1	AHR activator 112 | AHR act cf 71 | PXR act counter 21
COc1cccc(N=c2oc3ccccc3cc2-c2nc3ccccc3[nH]2)c1	STAT3 act 143.3, AHR activator 92.2 | AHR act cf 131.5 | PXR act counter 23.1
c1ccc(CNc2nc(-c3cccnc3)nc3ccccc23)cc1	none (no result: STAT3 act, PERK inh, AHR activator, Hsp70 act)
COc1ccc(NCCC(O)c2ccc(Cl)cc2)cc1 (stereo unspecified)	none (no result: STAT3 act, PERK inh, Hsp70 act)
O=C(c1ccccc1F)N1CCN(c2ncccn2)CC1	none
Cc1ccccc1C(C)NS(=O)(=O)c1ccc2c(c1)OCCO2 (stereo unspecified)	none (no result: STAT3 act, PERK inh, HSF1 inhib, PolyA inhibitor, Hsp70 act)
COc1ccc(Cl)cc1Nc1nc(-c2sc(NC(=O)c3ccco3)nc2C)cs1	AHR activator 106 | AHR act cf 75 | PXR act counter 21
O=C(Nc1ccccc1N1CCCC1)c1ccc([N+](=O)[O-])cc1Cl	AHR activator 91 | AHR act cf 87 | PXR act counter 212
Cc1cc(C)c(C#N)c(SCc2ccc(F)cc2)n1	none
O=C(NC1CCCC1)C(c1ccccn1)N(C(=O)c1csnn1)c1ccccc1Br (stereo unspecified)	none (no result: STAT3 act, PERK inh, Hsp70 act)
CCn1nc(NC(=O)C(C)(C)C)c2cc3cccc(C)c3nc21	AHR activator 85 (no result: STAT3 act, PERK inh, Hsp70 act) | AHR act cf 89 | PXR act counter 139
Cc1cc2cc(C)c(NCCNC(=O)c3ccccc3F)nc2cc1C	none
O=C(Nc1ccc2c(c1)OCO2)Nc1cnccn1	none
Cc1cc(/C=C2\SC(=S)N(C)C2=O)c(C)n1-c1cccc(O)c1	none (no result: STAT3 act, Hsp70 act)
Cc1ccc(Nc2nc(N)c([N+](=O)[O-])c(N3CCOCC3)n2)cc1	AHR activator 81.3 | AHR act cf 76.6 | PXR act counter 21.5
Cc1[nH]c2ccccc2c1/C=N/NC(=O)Cc1cccs1	AHR activator 100 | AHR act cf 72 | PXR act counter 38

From PubChem
